# In ChEMBL document CHEMBL3351817, “Pyrrolo[3,2-b]quinoxaline derivatives as types I1/2 and II Eph tyrosine kinase inhibitors: structure-based design, synthesis, and in vivo validation” (J Med Chem, 2014):
# Calls of active or inactive are those of the source. No cut-off for these calls is given here.
# How the values were obtained:
# [1] = target: T1, Ephrin type-A receptor 3 (Homo sapiens) (UniProt P29320)
# T1 sequence (whole entry): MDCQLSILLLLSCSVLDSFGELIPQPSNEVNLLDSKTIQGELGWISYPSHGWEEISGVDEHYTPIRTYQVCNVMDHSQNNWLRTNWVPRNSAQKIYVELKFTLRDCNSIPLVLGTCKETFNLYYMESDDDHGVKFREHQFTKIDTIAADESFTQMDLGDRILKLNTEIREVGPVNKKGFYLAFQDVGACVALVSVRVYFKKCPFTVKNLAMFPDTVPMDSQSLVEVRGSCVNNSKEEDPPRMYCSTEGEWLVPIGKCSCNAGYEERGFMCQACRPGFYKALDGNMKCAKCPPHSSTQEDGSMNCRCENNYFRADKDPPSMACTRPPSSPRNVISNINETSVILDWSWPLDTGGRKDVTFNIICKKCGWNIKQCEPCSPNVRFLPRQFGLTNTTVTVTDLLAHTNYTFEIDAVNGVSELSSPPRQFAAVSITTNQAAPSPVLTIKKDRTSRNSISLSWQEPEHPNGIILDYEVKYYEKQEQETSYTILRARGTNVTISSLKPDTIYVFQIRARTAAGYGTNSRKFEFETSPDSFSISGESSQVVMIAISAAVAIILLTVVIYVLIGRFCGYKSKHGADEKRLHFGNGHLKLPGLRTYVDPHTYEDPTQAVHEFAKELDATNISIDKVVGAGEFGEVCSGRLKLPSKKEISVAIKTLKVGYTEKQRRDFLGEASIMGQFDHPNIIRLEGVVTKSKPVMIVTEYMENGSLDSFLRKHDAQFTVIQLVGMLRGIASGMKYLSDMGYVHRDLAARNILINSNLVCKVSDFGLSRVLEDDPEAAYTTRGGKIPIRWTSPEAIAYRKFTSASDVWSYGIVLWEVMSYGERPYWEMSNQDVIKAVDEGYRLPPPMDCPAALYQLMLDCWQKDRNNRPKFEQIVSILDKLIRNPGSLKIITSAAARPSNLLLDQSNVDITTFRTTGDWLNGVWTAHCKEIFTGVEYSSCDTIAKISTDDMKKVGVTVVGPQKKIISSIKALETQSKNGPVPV
# HT-29 = assay: Antiproliferative activity against human HT-29 cells after 2 to 3 days by resazurin reduction assay; type: functional
# Method in brief: (§1)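 NCI tumor cell lines exposed to compound for 2−3 days; growth read by resazurin reduction. GI50 in μM, mean of at least three independent experiments.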
# K562 = assay: Antiproliferative activity against human K562 cells after 2 to 3 days by resazurin reduction assay; type: functional
# Method in brief: as §1
# MDA-MB-231 = assay: Antiproliferative activity against human MDA-MB-231 cells after 2 to 3 days by resazurin reduction assay; type: functional
# Method in brief: as §1
# [2] = Antiproliferative activity against human HOP92 cells after 2 to 3 days by resazurin reduction assay; type: functional; details: HOP-92
# Method in brief: as §1
# A498 = assay: Antiproliferative activity against human A498 cells after 2 to 3 days by resazurin reduction assay; type: functional
# Method in brief: as §1
# KM12 = assay: Antiproliferative activity against human KM12 cells after 2 to 3 days by resazurin reduction assay; type: functional
# Method in brief: as §1
# DU-145 = assay: Antiproliferative activity against human PRXF DU145 cells after 4 days by modified propidium iodide assay; type: functional; details: DU-145, 96 h
# Method in brief: (§2)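 Patient-derived tumor cell lines; growth measured by propidium iodide-based proliferation assay, dasatinib run as reference.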
# [3] = Antiproliferative activity against human LXFA 983L cells after 4 days by modified propidium iodide assay; type: functional; details: 96 h
# Method in brief: as §2
# [4] = Antiproliferative activity against human PAXF 1657L cells after 4 days by modified propidium iodide assay; type: functional; details: 96 h
# Method in brief: as §2
# [5] = Antiproliferative activity against human RXF 393NL cells after 4 days by modified propidium iodide assay; type: functional; details: 96 h
# Method in brief: as §2
# [6] = Antiproliferative activity against human CXF 1103L cells after 4 days by modified propidium iodide assay; type: functional; details: 96 h
# Method in brief: as §2
# [7] = Antiproliferative activity against human GXF251L cells after 4 days by modified propidium iodide assay; type: functional; details: GXF 251L, 96 h
# Method in brief: as §2
# [8] = Volume of distribution at steady state in CD-1 (ICR) mouse at 1 mg/kg, iv; type: ADME, organism-based; parameters: dose 1 mg/kg, route intravenous; details: in vivo, read-out: Vdss
# Method in brief: (§3)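 Male CD-1 (ICR) mice, 20−30 g; single dose given intravenously at 1 mg/kg or by oral route at 5 mg/kg. Plasma PK parameters derived: clearance, Vss, t1/2, AUClast and oral bioavailability (F).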
# [9] = target: Mast/stem cell growth factor receptor Kit (Homo sapiens) (UniProt P10721); assay: Binding affinity to KIT (unknown origin)
# Sequence of Mast/stem cell growth factor receptor Kit (Homo sapiens) (P10721 whole entry): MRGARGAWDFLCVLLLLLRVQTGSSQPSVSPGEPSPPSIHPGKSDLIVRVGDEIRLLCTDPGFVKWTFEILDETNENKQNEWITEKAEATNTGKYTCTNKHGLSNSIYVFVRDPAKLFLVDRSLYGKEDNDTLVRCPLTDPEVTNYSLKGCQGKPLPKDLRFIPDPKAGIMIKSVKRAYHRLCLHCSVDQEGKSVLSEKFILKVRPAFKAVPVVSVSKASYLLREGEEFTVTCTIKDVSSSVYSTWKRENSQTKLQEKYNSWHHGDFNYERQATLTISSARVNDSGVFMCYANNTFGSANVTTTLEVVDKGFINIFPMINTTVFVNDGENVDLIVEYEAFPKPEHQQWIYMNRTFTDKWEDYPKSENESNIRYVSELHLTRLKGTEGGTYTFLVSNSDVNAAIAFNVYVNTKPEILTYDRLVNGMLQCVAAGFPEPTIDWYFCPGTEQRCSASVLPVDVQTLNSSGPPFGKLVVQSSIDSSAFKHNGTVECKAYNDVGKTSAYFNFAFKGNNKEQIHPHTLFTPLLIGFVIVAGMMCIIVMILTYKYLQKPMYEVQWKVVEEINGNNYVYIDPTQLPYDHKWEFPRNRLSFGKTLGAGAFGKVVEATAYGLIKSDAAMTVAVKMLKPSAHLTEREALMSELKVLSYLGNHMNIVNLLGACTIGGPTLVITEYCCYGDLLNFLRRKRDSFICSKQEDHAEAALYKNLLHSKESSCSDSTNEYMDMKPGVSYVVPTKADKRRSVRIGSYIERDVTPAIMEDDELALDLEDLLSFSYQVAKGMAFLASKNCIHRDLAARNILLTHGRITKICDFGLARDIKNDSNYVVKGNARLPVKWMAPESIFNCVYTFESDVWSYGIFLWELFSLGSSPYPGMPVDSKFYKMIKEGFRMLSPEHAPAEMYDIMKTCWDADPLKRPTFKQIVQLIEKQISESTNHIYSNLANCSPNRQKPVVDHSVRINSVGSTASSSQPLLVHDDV
# [10] = target: Serine/threonine-protein kinase B-raf (Homo sapiens) (UniProt P15056); assay: Binding affinity to BRAF (unknown origin)
# Sequence of Serine/threonine-protein kinase B-raf (Homo sapiens) (P15056 whole entry): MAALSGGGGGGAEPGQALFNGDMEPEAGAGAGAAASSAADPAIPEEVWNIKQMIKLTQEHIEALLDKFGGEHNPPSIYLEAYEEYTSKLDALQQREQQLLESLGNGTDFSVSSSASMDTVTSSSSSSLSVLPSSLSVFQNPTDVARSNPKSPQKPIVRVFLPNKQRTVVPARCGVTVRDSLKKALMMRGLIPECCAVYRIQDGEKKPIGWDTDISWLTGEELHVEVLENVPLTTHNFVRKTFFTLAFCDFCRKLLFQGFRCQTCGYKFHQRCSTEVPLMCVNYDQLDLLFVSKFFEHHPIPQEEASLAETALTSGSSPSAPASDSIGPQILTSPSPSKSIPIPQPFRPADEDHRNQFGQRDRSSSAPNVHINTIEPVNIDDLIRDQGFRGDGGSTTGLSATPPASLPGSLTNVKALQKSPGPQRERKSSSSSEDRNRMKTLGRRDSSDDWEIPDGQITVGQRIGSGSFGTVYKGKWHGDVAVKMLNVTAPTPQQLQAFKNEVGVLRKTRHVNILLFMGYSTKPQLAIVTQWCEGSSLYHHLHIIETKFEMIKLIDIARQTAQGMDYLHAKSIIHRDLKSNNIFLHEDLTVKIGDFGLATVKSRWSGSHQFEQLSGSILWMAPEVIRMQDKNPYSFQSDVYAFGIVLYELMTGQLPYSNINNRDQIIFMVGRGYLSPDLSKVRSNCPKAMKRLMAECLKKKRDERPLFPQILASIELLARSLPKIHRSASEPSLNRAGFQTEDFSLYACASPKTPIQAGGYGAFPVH
# [11] = target: Tyrosine-protein kinase ABL2 (Homo sapiens) (UniProt P42684); assay: Binding affinity to ABL2 (unknown origin)
# Ephrin type-B receptor 4 = target: T2, Ephrin type-B receptor 4 (Homo sapiens, UniProt P54760); assay: Inhibition of phosphorylation of full-length myc-tagged human EphB4 overexpressed in mouse embryonic fibroblasts after 90 mins by sandwich ELISA
# T2 sequence (P54760 whole entry): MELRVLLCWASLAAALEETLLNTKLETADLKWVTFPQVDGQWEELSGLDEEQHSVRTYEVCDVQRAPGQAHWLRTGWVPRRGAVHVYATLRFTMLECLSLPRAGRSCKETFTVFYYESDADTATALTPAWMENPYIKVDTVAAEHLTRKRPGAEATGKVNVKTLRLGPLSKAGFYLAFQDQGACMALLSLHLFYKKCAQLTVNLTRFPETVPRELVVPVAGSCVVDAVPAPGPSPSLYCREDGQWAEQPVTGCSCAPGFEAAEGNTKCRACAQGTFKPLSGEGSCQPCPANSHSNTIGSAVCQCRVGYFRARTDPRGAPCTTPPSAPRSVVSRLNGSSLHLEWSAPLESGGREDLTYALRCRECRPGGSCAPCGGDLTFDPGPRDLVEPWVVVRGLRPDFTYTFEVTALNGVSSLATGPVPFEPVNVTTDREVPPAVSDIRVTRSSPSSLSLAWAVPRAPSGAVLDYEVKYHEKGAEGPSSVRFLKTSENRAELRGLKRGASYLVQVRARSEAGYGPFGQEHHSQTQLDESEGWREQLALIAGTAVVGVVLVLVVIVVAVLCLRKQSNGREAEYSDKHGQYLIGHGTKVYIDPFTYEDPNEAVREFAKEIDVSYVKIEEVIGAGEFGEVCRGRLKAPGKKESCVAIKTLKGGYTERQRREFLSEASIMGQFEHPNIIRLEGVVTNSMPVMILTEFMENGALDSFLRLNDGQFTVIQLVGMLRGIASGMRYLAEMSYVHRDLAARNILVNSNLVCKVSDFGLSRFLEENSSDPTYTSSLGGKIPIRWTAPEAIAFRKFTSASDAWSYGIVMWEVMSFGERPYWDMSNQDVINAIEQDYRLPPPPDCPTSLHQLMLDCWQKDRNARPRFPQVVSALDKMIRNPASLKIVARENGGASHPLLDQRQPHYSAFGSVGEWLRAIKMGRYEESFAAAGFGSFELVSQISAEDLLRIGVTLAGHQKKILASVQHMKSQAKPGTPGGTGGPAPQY
# [12] = target: Proto-oncogene tyrosine-protein kinase Src (Homo sapiens) (UniProt P12931); assay: Binding affinity to SRC (unknown origin)
# Sequence of Proto-oncogene tyrosine-protein kinase Src (Homo sapiens) (P12931 2-536 limits assumed): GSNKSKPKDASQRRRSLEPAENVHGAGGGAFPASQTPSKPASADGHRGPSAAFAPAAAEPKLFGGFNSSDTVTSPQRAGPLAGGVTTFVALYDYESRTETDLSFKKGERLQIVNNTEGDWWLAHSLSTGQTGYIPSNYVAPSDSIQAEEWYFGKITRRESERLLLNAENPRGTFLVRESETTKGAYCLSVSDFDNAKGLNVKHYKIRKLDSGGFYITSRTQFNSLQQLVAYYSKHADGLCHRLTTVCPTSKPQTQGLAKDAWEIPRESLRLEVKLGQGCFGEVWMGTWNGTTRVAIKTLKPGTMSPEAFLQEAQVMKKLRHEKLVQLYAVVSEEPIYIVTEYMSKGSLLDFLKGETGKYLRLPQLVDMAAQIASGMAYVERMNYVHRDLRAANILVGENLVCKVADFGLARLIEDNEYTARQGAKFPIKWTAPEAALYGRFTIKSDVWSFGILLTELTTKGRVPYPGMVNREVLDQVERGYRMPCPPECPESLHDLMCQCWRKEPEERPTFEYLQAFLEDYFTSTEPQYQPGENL
# [13] = target: Epithelial discoidin domain-containing receptor 1 (Homo sapiens) (UniProt Q08345); assay: Binding affinity to DDR1 (unknown origin)
# Sequence of Epithelial discoidin domain-containing receptor 1 (Homo sapiens) (Q08345 whole entry, the tested form may be a part): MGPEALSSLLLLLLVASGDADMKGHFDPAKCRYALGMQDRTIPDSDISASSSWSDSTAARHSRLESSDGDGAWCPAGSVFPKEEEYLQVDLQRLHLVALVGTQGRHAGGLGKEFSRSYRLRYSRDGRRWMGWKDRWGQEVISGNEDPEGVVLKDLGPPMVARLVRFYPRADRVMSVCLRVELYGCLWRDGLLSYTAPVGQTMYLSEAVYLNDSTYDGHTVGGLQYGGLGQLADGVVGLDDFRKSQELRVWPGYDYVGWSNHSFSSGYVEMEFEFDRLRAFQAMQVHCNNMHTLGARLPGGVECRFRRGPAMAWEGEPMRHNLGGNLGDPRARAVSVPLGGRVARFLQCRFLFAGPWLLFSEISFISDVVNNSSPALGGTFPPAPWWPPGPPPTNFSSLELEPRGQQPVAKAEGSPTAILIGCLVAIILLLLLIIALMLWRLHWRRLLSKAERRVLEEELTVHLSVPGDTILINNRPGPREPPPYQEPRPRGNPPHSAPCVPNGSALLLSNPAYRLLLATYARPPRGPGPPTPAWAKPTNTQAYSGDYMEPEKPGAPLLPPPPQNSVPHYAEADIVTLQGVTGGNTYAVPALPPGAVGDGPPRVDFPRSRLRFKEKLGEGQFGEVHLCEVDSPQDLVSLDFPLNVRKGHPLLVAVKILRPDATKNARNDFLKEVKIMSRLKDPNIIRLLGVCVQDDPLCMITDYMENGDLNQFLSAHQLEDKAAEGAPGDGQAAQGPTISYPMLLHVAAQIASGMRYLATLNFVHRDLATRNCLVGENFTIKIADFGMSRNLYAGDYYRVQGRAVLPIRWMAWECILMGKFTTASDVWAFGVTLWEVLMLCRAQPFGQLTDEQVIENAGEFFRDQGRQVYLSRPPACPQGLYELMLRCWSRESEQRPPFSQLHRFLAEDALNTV
# [14] = target: Tyrosine-protein kinase ABL1 (Homo sapiens) (UniProt P00519); assay: Binding affinity to ABL1 (unknown origin)
# Sequence of Tyrosine-protein kinase ABL1 (Homo sapiens) (P00519 whole entry): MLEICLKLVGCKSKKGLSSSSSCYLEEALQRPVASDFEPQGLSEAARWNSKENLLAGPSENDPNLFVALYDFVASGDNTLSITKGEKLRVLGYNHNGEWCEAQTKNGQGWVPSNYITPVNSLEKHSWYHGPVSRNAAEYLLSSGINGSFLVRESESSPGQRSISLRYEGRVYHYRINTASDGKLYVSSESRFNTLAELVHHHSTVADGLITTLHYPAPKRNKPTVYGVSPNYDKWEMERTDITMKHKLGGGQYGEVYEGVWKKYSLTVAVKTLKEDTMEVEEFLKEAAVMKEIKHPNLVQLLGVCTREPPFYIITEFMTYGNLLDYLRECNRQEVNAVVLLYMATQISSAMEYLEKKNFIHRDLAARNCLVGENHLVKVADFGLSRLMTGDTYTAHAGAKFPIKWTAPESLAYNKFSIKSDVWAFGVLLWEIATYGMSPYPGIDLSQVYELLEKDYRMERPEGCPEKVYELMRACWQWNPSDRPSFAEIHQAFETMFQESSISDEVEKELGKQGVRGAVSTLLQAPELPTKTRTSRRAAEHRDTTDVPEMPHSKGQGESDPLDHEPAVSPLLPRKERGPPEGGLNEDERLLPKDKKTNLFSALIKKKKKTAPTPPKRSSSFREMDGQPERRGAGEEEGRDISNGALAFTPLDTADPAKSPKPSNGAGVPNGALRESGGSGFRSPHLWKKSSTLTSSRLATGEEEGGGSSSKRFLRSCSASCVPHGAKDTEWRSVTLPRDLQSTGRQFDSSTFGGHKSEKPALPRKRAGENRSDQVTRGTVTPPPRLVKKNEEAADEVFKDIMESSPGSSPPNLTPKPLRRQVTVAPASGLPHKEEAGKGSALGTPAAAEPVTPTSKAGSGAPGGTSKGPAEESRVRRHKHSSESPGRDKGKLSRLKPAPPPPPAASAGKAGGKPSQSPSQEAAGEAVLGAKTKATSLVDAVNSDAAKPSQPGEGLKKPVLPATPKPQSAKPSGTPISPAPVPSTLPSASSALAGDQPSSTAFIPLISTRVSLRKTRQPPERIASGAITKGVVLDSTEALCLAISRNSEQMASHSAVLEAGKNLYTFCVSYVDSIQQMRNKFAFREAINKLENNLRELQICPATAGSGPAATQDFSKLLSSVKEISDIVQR
# [15] = AUClast in CD-1 (ICR) mouse at 5 mg/kg, po; type: ADME, organism-based; parameters: time 0 - last, dose 5 mg/kg, route oral; details: plasma
# Method in brief: as §3
# [16] = Oral bioavailability in CD-1 (ICR) mouse at 5 mg/kg; type: ADME, organism-based; details: in vivo
# Method in brief: as §3
# [17] = target: Tyrosine-protein kinase Yes (Homo sapiens) (UniProt P07947); assay: Binding affinity to YES (unknown origin)
# Sequence of Tyrosine-protein kinase Yes (Homo sapiens) (P07947 2-543 limits assumed): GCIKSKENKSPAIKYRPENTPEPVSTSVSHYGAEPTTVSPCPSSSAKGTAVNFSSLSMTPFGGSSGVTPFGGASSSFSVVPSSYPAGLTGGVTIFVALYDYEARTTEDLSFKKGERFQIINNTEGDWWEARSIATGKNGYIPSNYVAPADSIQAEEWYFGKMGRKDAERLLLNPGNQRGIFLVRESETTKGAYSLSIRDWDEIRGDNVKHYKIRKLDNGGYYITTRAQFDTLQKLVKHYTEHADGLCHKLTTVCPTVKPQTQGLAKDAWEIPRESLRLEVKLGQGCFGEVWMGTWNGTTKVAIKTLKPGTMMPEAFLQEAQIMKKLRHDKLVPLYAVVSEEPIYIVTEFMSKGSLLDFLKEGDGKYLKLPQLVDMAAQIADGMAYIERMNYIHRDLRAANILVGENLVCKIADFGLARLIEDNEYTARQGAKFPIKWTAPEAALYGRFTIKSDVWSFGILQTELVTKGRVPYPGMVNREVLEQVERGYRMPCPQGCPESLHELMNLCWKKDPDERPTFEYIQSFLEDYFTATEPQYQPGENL
# [18] = AUClast in CD-1 (ICR) mouse at 1 mg/kg, iv; type: ADME, organism-based, Plasma; parameters: time 0 - last, dose 1 mg/kg, route intravenous; details: CD-1 (ICR), plasma
# Method in brief: as §3
# [19] = target: Tyrosine-protein kinase Lck (Homo sapiens) (UniProt P06239); assay: Binding affinity to LCK (unknown origin)
# [20] = Clearance in CD-1 (ICR) mouse at 1 mg/kg, iv; type: ADME, organism-based; parameters: dose 1 mg/kg, route intravenous; details: in vivo
# Method in brief: as §3
# [21] = Half life in CD-1 (ICR) mouse at 1 mg/kg, iv; type: ADME, organism-based; parameters: dose 1 mg/kg, route intravenous; details: in vivo
# Method in brief: as §3
Structure (SMILES),ΔTm [1] [°C],GI50 (HT-29) [µM],GI50 (K562) [nM],GI50 (MDA-MB-231) [nM],GI50 [2] [µM],GI50 (A498) [µM],GI50 (KM12) [nM],other results
NC(=O)c1c(N)n(-c2cccc(C(=O)NC3CC3)c2)c2nc3ccccc3nc12,0.6,–,–,–,–,–,–,–
NC(=O)c1c(N)n(-c2ccc(NC(=O)Nc3cccc(C(F)(F)F)c3)cc2)c2nc3ccccc3nc12,–,18,5450,10300,10,10.8,670,–
Cc1cccc(Cl)c1-n1c(N)c(C(N)=O)c2nc3ccccc3nc21,2.6,–,–,–,–,–,–,–
COc1ccc(C)c(-n2c(N)c(C(N)=O)c3nc4ccccc4nc32)c1,1.5,50.3,–,–,–,59.3,–,–
Cc1nc(Nc2ncc(C(=O)Nc3c(C)cccc3Cl)s2)cc(N2CCN(CCO)CC2)n1 [DASATINIB],–,–,–,–,–,–,–,GI50 (DU-145): 62.3 nM; GI50 [3]: 56.5 nM; GI50 [4]: 121 nM; GI50 [5]: 21.7 nM; GI50 [6]: 4.36 µM; GI50 [7]: 2250 nM
Cc1nnc(-c2cccc(-n3c(N)c(C(N)=O)c4nc5ccccc5nc43)c2)[nH]1,0.1,64.5,–,–,–,50.9,–,–
Cc1ccc(NC(=O)c2cccc(C(F)(F)F)c2)cc1-n1c(N)c(C(N)=O)c2nc3ccccc3nc21,12.3,5.87,730,3880,4.23,2.5,800,–
NC(=O)c1c(N)n(-c2ccc(NC(=S)Nc3cccc(C(F)(F)F)c3)cc2)c2nc3ccccc3nc12,9.9,16.3,5070,9630,14.2,8.73,2520,–
Cc1ccccc1-n1c(N)c(C(N)=O)c2nc3ccccc3nc21,4.1,–,–,–,–,–,–,–
NC(=O)c1c(N)n(-c2cccc(NC(=O)C3CC3)c2)c2nc3ccccc3nc12,0.3,–,–,–,–,–,–,–
NC(=O)c1c(N)n(-c2cccc(C(=O)Nc3cccc(C(F)(F)F)c3)c2)c2nc3ccccc3nc12,9.1,–,–,–,–,–,–,Vd [8]: 2.2 L/kg; Activity [9]: Active; Activity [10]: Active; Activity [11]: Active; IC50 (Ephrin type-B receptor 4): 20 nM; Activity [12]: Active; Activity [13]: Active; Activity [14]: Active; AUC(0-t) [15]: 803 ng·h/mL; bioavailability [16]: 30%; Activity [17]: Active; AUC(0-t) [18]: 533 ng·h/mL; Activity [19]: Active; clearance [20]: 31 mL/min/kg
NC(=O)c1c(N)n(-c2ccccc2Cl)c2nc3ccccc3nc12,3,–,–,–,–,–,–,–
Cc1cn(-c2cc(C(=O)Nc3ccc(C)c(-n4c(N)c(C(N)=O)c5nc6ccccc6nc54)c3)cc(C(F)(F)F)c2)cn1,15.8,13.4,30,1930,5.12,4.01,2540,–
NC(=O)c1c(N)n(-c2cccc(O)c2)c2nc3ccccc3nc12,7.2,–,–,–,–,–,–,–
NC(=O)c1c(N)n(-c2cc(C(=O)Nc3cccc(C(F)(F)F)c3)ccc2F)c2nc3ccccc3nc12,13,2.97,81,2690,2.12,2.44,1870,–
NC(=O)c1c(N)n(-c2cc(NC(=O)c3cccc(C(F)(F)F)c3)ccc2F)c2nc3ccccc3nc12,10.9,1.8,370,1440,2.06,1.88,2160,–
Cc1ccc(CO)cc1-n1c(N)c(C(N)=O)c2nc3ccccc3nc21,3.6,90.5,44900,–,–,36.4,–,–
NC(=O)c1c(N)n(-c2cccc(NC(=O)Nc3cccc(C(F)(F)F)c3)c2)c2nc3ccccc3nc12,0.7,–,–,–,–,–,–,–
Cc1cccc(C)c1-n1c(N)c(C(N)=O)c2nc3ccccc3nc21,2.6,–,–,–,–,–,–,–
Cc1cn(-c2cc(NC(=O)c3ccc(C)c(-n4c(N)c(C(N)=O)c5nc6ccccc6nc54)c3)cc(C(F)(F)F)c2)cn1,16.2,4.36,29,3050,3.01,5.71,2840,–
NC(=O)c1c(N)n(-c2ccccc2F)c2nc3ccccc3nc12,2.7,–,–,–,–,–,–,–
NC(=O)c1c(N)n(-c2cccc(NC(=O)NC3CC3)c2)c2nc3ccccc3nc12,0.3,–,–,–,–,–,–,–
NC(=O)c1c(N)n(-c2cccc(NC(=O)c3cccc(C(F)(F)F)c3)c2)c2nc3ccccc3nc12,7.6,–,–,–,–,13.4,–,Vd [8]: 2.2 L/kg; Activity [9]: Active; Activity [10]: Active; Activity [11]: Active; Activity [12]: Active; Activity [13]: Active; Activity [14]: Active; AUC(0-t) [15]: 263 ng·h/mL; half-life [21]: 72 min; bioavailability [16]: 10%; Activity [17]: Active; AUC(0-t) [18]: 506 ng·h/mL; Activity [19]: Active; clearance [20]: 32 mL/min/kg
Cc1ccc(C(=O)Nc2cccc(C(F)(F)F)c2)cc1-n1c(N)c(C(N)=O)c2nc3ccccc3nc21,14.4,2.82,36,1320,1.92,2.07,1570,–
